Key:
[1] = biological target: T1, 3',5'-cyclic-AMP phosphodiesterase 4D (Homo sapiens, UniProt Q08499); experiment: Inhibition of human PDE4D2 catalytic domain (86 to 413 amino acids) expressed in Escherichia coli strain BL21 at 10 uM after 15 mins using [3H]-cAMP by liquid scintillation counting
In short: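 Single-point primary screen of percent inhibition against PDE4D2 at an initial concentration of 10 μM, using [3H]cAMP as substrate and liquid scintillation counting of radioactivity. Enzyme was produced using LB medium. Rolipram served as the reference inhibitor. The method follows the authors' earlier reports.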

[2] = biological target: T1, 3',5'-cyclic-AMP phosphodiesterase 4D; experiment: Inhibition of human PDE4D2 catalytic domain (86 to 413 amino acids) expressed in Escherichia coli strain BL21 after 15 mins using [3H]-cAMP by liquid scintillation counting
In short: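 IC50 determined against PDE4D2 only for compounds that gave more than 50% inhibition in the 10 μM primary screen. Substrate was [3H]cAMP and read-out was liquid scintillation counting. Enzyme was produced using LB medium. Rolipram served as the reference inhibitor. The method otherwise follows the authors' earlier reports.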

T1 sequence (Q08499 whole entry, the tested form may be a part): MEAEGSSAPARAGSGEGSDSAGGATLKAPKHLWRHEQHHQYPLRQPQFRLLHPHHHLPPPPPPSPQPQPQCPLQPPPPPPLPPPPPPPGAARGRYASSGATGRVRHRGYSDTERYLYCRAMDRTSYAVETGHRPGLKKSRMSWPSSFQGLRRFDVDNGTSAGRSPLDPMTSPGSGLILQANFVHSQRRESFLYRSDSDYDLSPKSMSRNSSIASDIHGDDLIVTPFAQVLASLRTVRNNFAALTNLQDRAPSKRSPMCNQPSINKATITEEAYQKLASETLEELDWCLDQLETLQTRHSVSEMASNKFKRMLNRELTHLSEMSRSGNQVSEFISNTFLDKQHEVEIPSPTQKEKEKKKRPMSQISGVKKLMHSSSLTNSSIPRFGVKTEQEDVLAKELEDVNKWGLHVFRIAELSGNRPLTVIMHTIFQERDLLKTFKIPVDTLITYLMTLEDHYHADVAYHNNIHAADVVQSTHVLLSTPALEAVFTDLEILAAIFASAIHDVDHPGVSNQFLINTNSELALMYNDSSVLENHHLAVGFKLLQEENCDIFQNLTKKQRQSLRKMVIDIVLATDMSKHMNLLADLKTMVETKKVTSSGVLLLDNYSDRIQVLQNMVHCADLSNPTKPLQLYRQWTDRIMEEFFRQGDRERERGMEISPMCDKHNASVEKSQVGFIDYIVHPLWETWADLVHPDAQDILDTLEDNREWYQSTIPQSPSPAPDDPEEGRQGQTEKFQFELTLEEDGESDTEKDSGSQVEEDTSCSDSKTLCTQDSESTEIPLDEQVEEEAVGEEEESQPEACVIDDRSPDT

| SMILES | inhibition [1] [%] | IC50 [2] [µM] |
| --- | --- | --- |
| CCC(CC[C@@H](/C=C/[C@@H]1[C@@H](C/C=C\CCCC(=O)OC)[C@@H](OC(=O)[C@](OC)(c2ccccc2)C(F)(F)F)C[C@H]1OC(C)=O)OC(=O)[C@](OC)(c1ccccc1)C(F)(F)F)OC(C)=O (stereo partly specified) | 58 | 3.6 |
| CCC(CC[C@@H](/C=C/[C@@H]1[C@@H](C/C=C\CCCC(=O)OC)[C@@H](OC(C)=O)C[C@H]1OC(C)=O)OC(=O)[C@](OC)(c1ccccc1)C(F)(F)F)OC(C)=O (stereo partly specified) | 28.4 | – |
| CCCCC[C@@H](/C=C/[C@@H]1[C@@H](C/C=C\CCCC(=O)OC)[C@@H](OC(C)=O)C[C@H]1O)OC(C)=O | 74.7 | 4.7 |
| CCCCC[C@@H](/C=C/[C@@H]1[C@@H](/C=C/CCCCC(=O)OC)[C@@H](O)C[C@H]1OC(C)=O)OC(C)=O | 57.3 | 7.2 |
| CCC(CC[C@@H](/C=C/[C@@H]1[C@@H](C/C=C\CCCC(=O)OC)[C@@H](OC(=O)[C@@](OC)(c2ccccc2)C(F)(F)F)C[C@H]1OC(C)=O)OC(=O)[C@@](OC)(c1ccccc1)C(F)(F)F)OC(C)=O (stereo partly specified) | 51.1 | 5.9 |
| CCC(CC[C@H](O)/C=C/[C@@H]1[C@@H](C/C=C\CCCC(=O)OC)[C@@H](OC(C)=O)C[C@H]1OC(C)=O)OC(C)=O (stereo partly specified) | 11.4 | – |
| CCC(CC[C@@H](/C=C/[C@@H]1[C@@H](C/C=C\CCCC(=O)OC)[C@@H](OC(C)=O)C[C@H]1OC(C)=O)OC(C)=O)OC(C)=O (stereo partly specified) | 66.5 | 3.7 |
| CCC(CC[C@@H](/C=C/[C@@H]1[C@@H](C/C=C\CCCC(=O)OC)[C@@H](O)C[C@H]1OC(C)=O)OC(C)=O)OC(C)=O (stereo partly specified) | 38.7 | – |
| CCCCC[C@@H](/C=C/[C@@H]1[C@@H](C/C=C\CCCC(=O)OC)[C@@H](OC(C)=O)C[C@H]1OC(C)=O)OC(C)=O | 94.6 | 1.4 |
| CCCCC[C@@H](/C=C/[C@@H]1[C@@H](CCCCCCC(=O)OC)[C@@H](O)C[C@H]1OC(C)=O)OC(C)=O | 41.7 | – |
| CCC(CC[C@@H](/C=C/[C@@H]1[C@@H](C/C=C\CCCC(=O)OC)[C@@H](OC(C)=O)C[C@H]1OC(C)=O)OC(=O)[C@@](OC)(c1ccccc1)C(F)(F)F)OC(C)=O (stereo partly specified) | 15.1 | – |

Continued, values first:

| inhibition [1] [%] | IC50 [2] [µM] | SMILES |
| --- | --- | --- |
| 21.9 | – | CCC(=O)CC[C@H](O)/C=C/[C@@H]1[C@@H](C/C=C\CCCC(=O)OC)[C@@H](O)C[C@H]1OC(C)=O |
| 71.9 | 5.5 | CCCCC[C@@H](/C=C/[C@@H]1[C@@H](C/C=C\CCCC(=O)OC)[C@@H](O)C[C@H]1OC(C)=O)OC(C)=O |
| -3.93 | – | CCC(O)CC[C@H](O)/C=C/[C@@H]1[C@@H](C/C=C\CCCC(=O)O)[C@@H](O)C[C@H]1O (stereo partly specified) |
| 57.2 | 12.1 | CCC(=O)CC[C@@H](/C=C/[C@@H]1[C@@H](C/C=C\CCCC(=O)OC)[C@@H](O)C[C@H]1OC(C)=O)OC(C)=O |
| 26 | – | CCC(=O)CC[C@H](O)/C=C/[C@@H]1[C@@H](C/C=C\CCCC(=O)O)[C@@H](O)C[C@H]1OC(C)=O |
| -6.05 | – | CCC(CC[C@H](O)/C=C/[C@@H]1[C@@H](C/C=C\CCCC(=O)OC)[C@@H](O)C[C@H]1OC(C)=O)OC(C)=O (stereo partly specified) |
| 50.4 | 16.9 | CCC(=O)CC[C@@H](/C=C/[C@@H]1[C@@H](C/C=C\CCCC(=O)O)[C@@H](O)C[C@H]1OC(C)=O)OC(C)=O |
| 10.1 | – | CCC(=O)CC[C@H](O)/C=C/[C@@H]1[C@@H](C/C=C\CCCC(=O)O)[C@@H](O)C[C@H]1O |
| 3.12 | – | CCC(CC[C@H](O)/C=C/[C@@H]1[C@@H](C/C=C\CCCC(=O)O)[C@@H](O)C[C@H]1OC(C)=O)OC(C)=O (stereo partly specified) |
| 65 | 10.6 | CCC(=O)CC[C@@H](/C=C/[C@@H]1[C@@H](C/C=C\CCCC(=O)OC)[C@@H](OC(C)=O)C[C@H]1OC(C)=O)OC(C)=O |

From ChEMBL document CHEMBL3352813, “Prostaglandin Derivatives: Nonaromatic Phosphodiesterase-4 Inhibitors from the Soft Coral Sarcophyton ehrenbergi” (J Nat Prod, 2014)
